Compound activity from PubChem BioAssay.
The list is not random: actives were taken first. Their share in the collection is about 1.3%.
CRFR2-BP antag – CRF-BP/CRF-R2 complex antagonism. HEK293 CRF-R2/CRF-BP, CRF-induced calcium fluorescence. inhibition, % at 11.8 µM. 350,000 tested, 0.59% active;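 active means inhibition of the ligand-induced calcium signal above about 50% at the single tested concentration, limit read from the data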
Tn7 DDE FP – disrupts Tn7 cyclic peptide binding to fibrin D-Dimer-E complex; FP displacement of FITC-Tn7 peptide from fibrin DD(E); 0% = median of compound wells per plate; P02675; inhibition, % at 8.3 µM; AID 720508; 370,000 tested, 0.13% active;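 active means inhibition above the mean of compounds falling within the control limits plus 3 SD of them, cut at about 14% in these data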;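 further: 0% = plate median of compound wells and 100% = 10 µM Aha-Tn7 peptide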
Target sequence (P02675 whole entry, looked up): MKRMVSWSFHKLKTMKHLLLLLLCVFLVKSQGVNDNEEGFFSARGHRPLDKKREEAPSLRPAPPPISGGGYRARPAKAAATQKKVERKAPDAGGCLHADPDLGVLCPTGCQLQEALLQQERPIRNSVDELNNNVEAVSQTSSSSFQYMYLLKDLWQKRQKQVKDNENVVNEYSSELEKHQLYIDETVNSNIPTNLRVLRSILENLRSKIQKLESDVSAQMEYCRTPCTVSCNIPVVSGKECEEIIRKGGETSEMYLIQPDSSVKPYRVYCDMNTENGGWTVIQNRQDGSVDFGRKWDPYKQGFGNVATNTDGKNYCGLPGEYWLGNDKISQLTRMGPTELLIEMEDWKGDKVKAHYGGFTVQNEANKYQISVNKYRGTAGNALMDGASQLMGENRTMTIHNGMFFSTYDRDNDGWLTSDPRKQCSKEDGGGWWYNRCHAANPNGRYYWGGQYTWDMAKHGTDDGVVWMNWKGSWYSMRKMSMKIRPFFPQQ
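Assay system: human fibrin DD(E) protein / Input: 2 µM fibrin DD(E) / Benchmarks: high control of 10 µM Aha-Tn7 peptide / Measured by: fluorescence polarization of the labelled Tn7 tracer / Medium: Tris buffer with calcium and detergent, pH 7.8 / Timing: 10 min compound pre-incubation, 3 h probe incubation at room temperature / Repeats: one replicate per compound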
DDE Tn6 FP inh – inhibitors of Tn6 peptide binding to human fibrin DD(E); P02675; 370,000 tested, 0.21% active; Fibrin DD(E) TRITC-Tn6 fluorescence polarization displacement; AID 720509; inhibition, % at 8.3 µM;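 active means inhibition above a per-campaign cutoff: mean of compounds within control limits plus 3 SD, cut at about 15% in these data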;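 further: 0% = median of all compound wells on the plate and 100% = blocking peptide control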
CRFBP-R2 agonist – CRF-BP/CRF-R2 complex agonism; activation, % at 13.2 µM; HEK293 CRF-R2/CRF-BP, calcium dye fluorescence (FLIPR); percent of saturating CRF peptide response; 350,000 tested, 0.46% active;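 active means activation of at least 50%, plus an integration ratio under a set limit after plate pattern correction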;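 further: plate controls were neutral control wells without compound for no effect and CRF at EC100 for full effect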
Starred values were filed as active, the others as inactive; / = no result shown.

SMILES	CRFR2-BP antag	Tn7 DDE FP	DDE Tn6 FP inh	CRFBP-R2 agonist
CN(N=Nc1ccc([N+](=O)[O-])cc1)c1ccccc1	-49.6	2.1	0.3	83.7*
N#Cc1c(-c2ccccc2)nc(SCc2cccc(Cl)c2)[nH]c1=O	55.7*	9.1	1.7	4.8
Cn1c(=O)c2c(ncn2CC(=O)OCC(=O)Nc2cc(Cl)ccc2C#N)n(C)c1=O	16.6	4.2	4.3	-0.5
O=C(CCOc1ccccc1)Nc1ccc([N+](=O)[O-])cc1	67.0*	1.4	5.3	1.3
CCN(C[C@H]1[C@@H](c2ccc(C3=CCCC3)cc2)[C@H](CO)N1C(=O)c1cccnc1)S(=O)(=O)c1ccccc1[N+](=O)[O-]	/	2.5	-3.5	/
Cc1ccc(S(=O)(=O)NNC(=S)Nc2cccc(F)c2)cc1	92.6*	2.2	4.0	-1.3
CCOC(=O)Nc1ccc(OC)c([N+](=O)[O-])c1	-3.3	6.5	-0.6	-0.2
O=C1NC(=S)S/C1=C\c1cc(Cl)cc(Cl)c1O	-57.4	-12.4	25.4*	83.2*
CCN(CC)C(=O)CC[C@@H]1CC[C@]2(CCCN(C(=O)c3ccco3)C2)O1	/	0.6	10.3	/
CCOC(=O)c1nnn(CC(=O)N2N=C(c3ccccc3)CC2c2ccccc2)c1C(=O)OCC (stereo not given)	70.9*	-0.8	2.0	-0.7
CCN1/C(=C/c2ccc3cc(C)ccc3[n+]2C)Sc2ccc3sccc3c21	-20.0	-4.5	6.0	3.1
CS(=O)(=O)C1=NSC2=NC(=O)/C(=C\c3cccn3-c3ccc(Cl)cc3)C(=N)N21	57.3*	-4.8	-3.0	3.6
C#CCOCCOCCOCCNc1nc(N2CCN(C(=O)[C@H](CCCCN)n3cc([C@@H](N)CC(C)C)nn3)CC2)nc(N2CCN(C(=O)[C@H](Cc3cc4ccccc4[nH]3)n3cc([C@@H](N)CC(C)C)nn3)CC2)n1	/	-1.3	0.9	/
Nn1c(SCC(=O)Nc2ccc(OCc3ccccc3)cc2)nnc1-c1cc(-c2ccc(Cl)cc2)n[nH]1	/	8.0	0.6	/
CC(C)c1cc(-c2cc(C(=O)NCc3ccccc3)on2)nc(NCC2CC2)n1	-39.8	0.8	-3.8	96.0*
CC(=O)Oc1c(C)cc(Cl)cc1C(=O)Nc1ccc([N+](=O)[O-])cc1Cl	29.6	-4.3	6.1	83.0*
Fc1ccc(C2=CC(c3ccco3)n3ncnc3N2)cc1 (stereo not given)	-6.7	/	/	65.0*
CCN1/C(=C/c2ccc3cc(C)ccc3[n+]2CC)Sc2cc(C)ccc21	-183.8	-15.5	-2.4	131.4*
COc1ccc(CCn2c(=O)c3cccnc3n(Cc3cccc([N+](=O)[O-])c3)c2=O)cc1OC	52.0*	3.4	4.7	-2.9
CCn1c(COc2ccc(C)cc2)nnc1SCC(=O)Nc1ccc(C(=O)OC)cc1	/	4.5	4.0	/
CCCS(=O)(=O)N1CCN(C(=O)c2cccnc2)CC1	0.2	0.5	-3.2	0.5
CCCN1CCS(=O)(=O)N(Cc2cn(Cc3ccc(C)cc3)nn2)C(C(=O)OC)C1 (stereo not given)	/	-8.9	3.2	/
CCOc1ccccc1N(C)C(=O)Cn1ncc2c([nH]c3ccccc32)c1=O	93.8*	-3.3	2.4	6.6
CCOc1ccc(CCNC(=O)c2cccc(NC3=NC4CS(=O)(=O)CC4S3)c2)cc1OCC (stereo not given)	50.3*	-4.4	4.0	-6.0
COc1cc(O)c2c(c1)COC2=O	60.0*	0.7	-7.1	-0.5
SMILES	CRFR2-BP antag	Tn7 DDE FP	DDE Tn6 FP inh	CRFBP-R2 agonist
CC(C)(C)c1ccc(C#C[C@@H]2C=C[C@H]3OC(=O)CC/C=C/CCC(=O)OC[C@H]3O2)cc1	/	5.1	0.3	/
Cc1cccc(C(=O)NNC(=O)c2ccc(Br)cc2)c1	-5.1	2.9	2.1	-5.3
CCOC1=C/C(=C/c2c(N)n3nc(-c4ccccc4)sc3nc2=O)C=CC1=O	-134.2	-0.6	0.1	72.9*
O=C1C[C@@H](O)[C@H](O)c2cccc(O)c21	/	-1.6	1.5	/
CCN(CC)c1ccc(-c2nn3c(-c4ccccc4Cl)nnc3s2)cc1	/	-2.6	-12.0	/
CC(Oc1ccccc1)C(=O)Nc1ccc(C(N)=O)cc1 (stereo not given)	3.2	5.4	9.8	8.5
CC(=O)Nc1ccc(NC(=O)COc2ccc([N+](=O)[O-])cc2)cc1	60.2*	2.9	-2.0	-1.1
N#C/C(=C/c1ccc(-c2ccccc2)o1)c1nc(-c2cccs2)cs1	-198.4	4.9	0.9	158.7*
